Measured values reported in ChEMBL document CHEMBL4715825, “Synthesis and biological evaluations of marine oxohexadecenoic acids: PPARα/γ dual agonism and anti-diabetic target gene effects” (Eur J Med Chem, 2018).
Active and inactive are the calls of the source. The calls are words filed in the database; no cut-off is given here.

What was measured:
[1] = biological target: T1, Peroxisome proliferator-activated receptor alpha (Homo sapiens, UniProt Q07869); experiment: Agonist activity at recombinant human PPARalpha LBD (168 to 468 residues) expressed in African green monkey COS-1 cells incubated for 18 hrs by luciferase reporter gene assay; format: cell-based
T1 sequence (Q07869 whole entry): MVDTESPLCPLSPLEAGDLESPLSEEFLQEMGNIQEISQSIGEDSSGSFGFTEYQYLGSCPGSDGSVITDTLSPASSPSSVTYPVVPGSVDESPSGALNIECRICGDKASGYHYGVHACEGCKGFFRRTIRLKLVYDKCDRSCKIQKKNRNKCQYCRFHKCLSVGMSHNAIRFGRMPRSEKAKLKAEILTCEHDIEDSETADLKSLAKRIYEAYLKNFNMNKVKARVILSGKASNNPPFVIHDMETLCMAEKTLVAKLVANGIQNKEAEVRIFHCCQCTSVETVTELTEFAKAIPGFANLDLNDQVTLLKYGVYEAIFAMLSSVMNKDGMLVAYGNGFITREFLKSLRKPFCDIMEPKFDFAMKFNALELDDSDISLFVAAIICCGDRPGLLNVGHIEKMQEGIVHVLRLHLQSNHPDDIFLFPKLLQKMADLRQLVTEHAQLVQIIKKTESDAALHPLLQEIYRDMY
Procedure, shortened: (§1)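 Transient Gal4 one-hybrid assay in COS-1 cells (7×10^4 per well), transfected 24 h after seeding. Plasmids were Gal4-DBD fused to the human nuclear receptor LBD, a 5×UAS-SV40 luciferase reporter and pRL-CMV Renilla control. Ligand in DMSO (final 0.1%) was added 5 h post-transfection. Dual-luciferase activity was read after 18 h, expressed as RLU, from three biological replicates in quadruplicate.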

[2] = biological target: T2, Peroxisome proliferator-activated receptor gamma (Homo sapiens) (UniProt P37231); experiment: Agonist activity at recombinant human PPARgamma LBD (205 to 505 residues) expressed in African green monkey COS-1 cells at 25 to 50 uM incubated for 18 hrs by luciferase reporter gene assay; format: cell-based; settings: filed as agonist, dose 25-50 µM; procedure, shortened: as §1
T2 sequence (whole entry): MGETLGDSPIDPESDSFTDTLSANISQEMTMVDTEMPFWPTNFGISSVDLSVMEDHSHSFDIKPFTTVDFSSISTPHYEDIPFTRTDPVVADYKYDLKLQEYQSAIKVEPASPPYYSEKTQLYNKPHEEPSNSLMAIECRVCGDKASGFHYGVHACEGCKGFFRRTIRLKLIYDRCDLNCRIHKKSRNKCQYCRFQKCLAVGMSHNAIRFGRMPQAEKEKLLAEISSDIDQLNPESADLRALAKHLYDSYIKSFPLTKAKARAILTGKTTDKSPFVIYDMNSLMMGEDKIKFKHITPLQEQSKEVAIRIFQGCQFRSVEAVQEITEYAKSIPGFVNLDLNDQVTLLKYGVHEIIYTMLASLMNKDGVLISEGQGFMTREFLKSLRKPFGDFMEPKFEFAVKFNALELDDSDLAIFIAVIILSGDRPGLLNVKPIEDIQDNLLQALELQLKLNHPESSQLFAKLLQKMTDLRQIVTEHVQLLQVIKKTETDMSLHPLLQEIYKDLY

[3] = biological target: T3, Peroxisome proliferator-activated receptor alpha (Homo sapiens) (UniProt Q07869); experiment: Agonist activity at human PPARalpha in human HuH-7 cells assessed as increase in ANGPTL4 gene expression at 50 uM incubated for 24 hrs by SYBR-green based qPCR analysis; format: cell-based; settings: filed as agonist
T3 sequence (whole entry): T1 sequence (Q07869 whole entry)
Procedure, shortened: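 Cells were seeded at 2×10^5 per well and treated 24 h later with compound in DMSO (final 0.1%). The next day, cells were washed and scraped into RLT buffer. RNA was isolated, and target gene mRNA was quantified by SYBR-green qPCR with specific primers.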

[4] = biological target: T3, Peroxisome proliferator-activated receptor alpha (Homo sapiens); experiment: Agonist activity at human PPARalpha in 8 day differentiated human SGBS cells assessed as increase in CPT1A gene expression at 25 uM incubated for 24 hrs by SYBR-green based qPCR analysis; format: cell-based; settings: filed as agonist
Procedure, shortened: (§2)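 SGBS preadipocytes were seeded at passage P6-P8 and grown to confluence. They were differentiated for 4 days in Quickdiff (3FC plus dexamethasone, IBMX and rosiglitazone), then kept in 3FC with medium renewed every fourth day. On day 8, cells were stimulated for 24 h in 3FC with compound:BSA or rosiglitazone. SYBR-green qPCR used gene-specific primers. Data are mean ± SEM of three biological replicates in duplicate.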

[5] = biological target: T3, Peroxisome proliferator-activated receptor alpha (Homo sapiens); experiment: Agonist activity at human PPARalpha in 8 day differentiated human SGBS cells assessed as increase in PLIN1 gene expression at 25 uM incubated for 24 hrs by SYBR-green based qPCR analysis; format: cell-based; procedure, shortened: as §2
[6] = test system: SGBS; experiment: Induction of adipogenesis in 8 day differentiated human SGBS cells assessed as increase in volume of lipid droplets at 25 uM measured upto 12 days by oil-O-red staining based inverted microscopic analysis; format: functional, cell-based; settings: time day <=12
Procedure, shortened: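 SGBS cells were differentiated in Quickdiff for 4 days, supplemented with 25 µM oxo-fatty acid or 2 µM rosiglitazone, then in 3FC to day 8. Controls were DMSO (0.025%) or BSA (4.2 µM). Cells were fixed in 4% paraformaldehyde for 15 min and stained 15 min with Oil Red O for neutral lipids. They were imaged by inverted microscope at 10× and 40×. Three biological replicates were run in duplicate.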

[7] = test system: SGBS; experiment: Induction of adipogenesis in 8 day differentiated human SGBS cells assessed as increase in PPARG mRNA expression at 25 uM measured upto 12 days by qRT-PCR analysis; format: functional, cell-based; settings: time day <=12
Procedure, shortened: (§3)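 SGBS cells were grown to confluence (day 0). Quickdiff medium was supplemented with compound or rosiglitazone for 4 days, followed by 3FC medium. DMSO or DMSO:BSA served as control. RNA was harvested on days 0, 4, 8 and 12, and expression was measured by SYBR-green qPCR. Data are mean ± SEM of at least three biological replicates in duplicate.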

[8] = test system: SGBS; experiment: Induction of adipogenesis in 8 day differentiated human SGBS cells assessed as increase in SCD1 mRNA expression at 25 uM measured upto 12 days by qRT-PCR analysis; format: functional, cell-based; settings: time day <=12; procedure, shortened: as §3
[9] = test system: SGBS; experiment: Induction of adipogenesis in 8 day differentiated human SGBS cells assessed as upregulation of fatty acid biosynthesis genes at 25 uM incubated for 8 days by Illumina sequencing method; format: functional, cell-based
Procedure, shortened: (§4)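 SGBS cells were differentiated for 8 days: Quickdiff for days 0-4 with 2 µM rosiglitazone or 25 µM oxo-fatty acid:BSA, then 3FC. Total RNA was extracted (RIN 9.80-10.00) and strand-specific TruSeq libraries were sequenced on NextSeq 500 (2×75 bp paired-end). Reads were aligned to hg19 and quantified as RPKM. Data were expressed as log2 fold over day-0 cells (n = 2-4) and grouped into KEGG gene sets.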

[10] = test system: SGBS; experiment: Induction of adipogenesis in 8 day differentiated human SGBS cells assessed as upregulation of steroid biosynthesis genes at 25 uM incubated for 8 days by Illumina sequencing method; format: functional, cell-based; procedure, shortened: as §4
[11] = biological target: T2, Peroxisome proliferator-activated receptor gamma (Homo sapiens); experiment: Agonist activity at human PPARgamma in 8 day differentiated human SGBS cells assessed as decrease in CXCL1 gene expression at 25 uM incubated for 24 hrs by SYBR-green based qPCR analysis; format: cell-based; settings: filed as agonist
[12] = biological target: T2, Peroxisome proliferator-activated receptor gamma (Homo sapiens); experiment: Agonist activity at human PPARgamma in 8 day differentiated human SGBS cells assessed as decrease in CXCL5 gene expression at 25 uM incubated for 24 hrs by SYBR-green based qPCR analysis; format: cell-based; settings: filed as agonist

EC50 [1]	Activity [2]	Activity [3]	Activity [4]	Activity [5]	Activity [11]	Activity [12]	SMILES	Activity [6]	Activity [7]	Activity [8]	Activity [9]	Activity [10]
26 µM	Active	Active	Active	inactive	Active	Active	CCCCC/C=C/C(=O)CCCCCCCC(=O)O	Active	Active	Active	Active	Active
20 µM	Active	Active	Active	inactive	Active	Active	CCCCCCCC(=O)/C=C/CCCCCC(=O)O	Active	Active	Active	Active	Active
